# Results from ChEMBL document CHEMBL4017453, “Design, synthesis and optimization of bis-amide derivatives as CSF1R inhibitors” (Bioorg Med Chem Lett, 2017).
# The source made the active and inactive calls. The rule behind the calls is not given here.
# How the values were obtained:
# [1] = target: Mast/stem cell growth factor receptor Kit (Homo sapiens, UniProt P10721); assay: Inhibition of human c-Kit using poly[Glu:Tyr] (4:1) as substrate measured after 2 hrs in presence of [33gammaP]ATP by […] ion exchange chromatographic method
# Sequence of Mast/stem cell growth factor receptor Kit (P10721 whole entry): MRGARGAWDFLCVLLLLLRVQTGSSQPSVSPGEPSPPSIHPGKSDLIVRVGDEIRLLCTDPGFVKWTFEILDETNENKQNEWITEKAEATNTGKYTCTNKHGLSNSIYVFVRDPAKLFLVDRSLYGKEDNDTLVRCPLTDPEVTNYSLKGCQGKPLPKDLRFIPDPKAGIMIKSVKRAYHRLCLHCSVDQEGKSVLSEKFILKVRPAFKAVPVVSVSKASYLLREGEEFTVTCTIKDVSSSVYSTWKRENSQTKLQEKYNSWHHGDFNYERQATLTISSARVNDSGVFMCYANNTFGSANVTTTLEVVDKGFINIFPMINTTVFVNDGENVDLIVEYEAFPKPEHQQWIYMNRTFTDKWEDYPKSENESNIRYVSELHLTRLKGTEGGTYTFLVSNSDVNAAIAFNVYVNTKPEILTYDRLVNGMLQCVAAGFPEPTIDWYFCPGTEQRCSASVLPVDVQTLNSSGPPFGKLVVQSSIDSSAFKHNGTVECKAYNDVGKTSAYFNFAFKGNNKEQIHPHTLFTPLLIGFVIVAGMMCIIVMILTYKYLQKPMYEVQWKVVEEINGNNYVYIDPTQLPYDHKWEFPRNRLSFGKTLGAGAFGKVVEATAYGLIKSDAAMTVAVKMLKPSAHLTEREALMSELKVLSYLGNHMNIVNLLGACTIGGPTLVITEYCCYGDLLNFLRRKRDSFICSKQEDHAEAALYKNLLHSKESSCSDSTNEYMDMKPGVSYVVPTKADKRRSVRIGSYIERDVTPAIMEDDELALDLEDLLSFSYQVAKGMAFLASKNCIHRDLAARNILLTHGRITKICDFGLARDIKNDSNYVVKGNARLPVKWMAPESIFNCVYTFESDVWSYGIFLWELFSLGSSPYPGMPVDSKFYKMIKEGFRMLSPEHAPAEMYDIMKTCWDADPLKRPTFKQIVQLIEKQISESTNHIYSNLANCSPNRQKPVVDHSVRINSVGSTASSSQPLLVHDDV
# How it was run: (§1)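 Radiometric kinase assay: enzyme incubated with [γ-33P]-ATP and peptide substrate; IC50 curves fitted per compound. Selectivity expressed as c-Kit IC50 over CSF1R IC50.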
# RAW264.7 = assay: Growth inhibition of mouse RAW264.7 cells at 1 uM after 72 hrs by CellTiter-Glo luminescent assay relative to control; format: functional; conditions: for inhibition of growth at 1 µM: RAW264.7, 72 h, read-out: GI
# [2] = Growth inhibition of mouse BMMC at 1 uM after 72 hrs by CellTiter-Glo luminescent assay relative to control; format: functional; conditions: read-out: GI
# How it was run: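 Cell viability in primary mouse bone marrow-derived macrophages, which depend on CSF1 for survival; inhibition measured at 1 single concentration.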
# Homo sapiens = organism: Homo sapiens; assay: Selectivity ratio of IC50 for human c-Kit to IC50 for human CSF1R; how it was run: as §1
# [3] = target: Macrophage colony-stimulating factor 1 receptor (Homo sapiens, UniProt P07333); assay: Inhibition of human CSF1R using poly[Glu:Tyr] (4:1) as substrate incubated for 2 hrs in presence of [33gammaP]ATP by P81 ion exchange chromatographic method
# Sequence of Macrophage colony-stimulating factor 1 receptor (P07333 whole entry): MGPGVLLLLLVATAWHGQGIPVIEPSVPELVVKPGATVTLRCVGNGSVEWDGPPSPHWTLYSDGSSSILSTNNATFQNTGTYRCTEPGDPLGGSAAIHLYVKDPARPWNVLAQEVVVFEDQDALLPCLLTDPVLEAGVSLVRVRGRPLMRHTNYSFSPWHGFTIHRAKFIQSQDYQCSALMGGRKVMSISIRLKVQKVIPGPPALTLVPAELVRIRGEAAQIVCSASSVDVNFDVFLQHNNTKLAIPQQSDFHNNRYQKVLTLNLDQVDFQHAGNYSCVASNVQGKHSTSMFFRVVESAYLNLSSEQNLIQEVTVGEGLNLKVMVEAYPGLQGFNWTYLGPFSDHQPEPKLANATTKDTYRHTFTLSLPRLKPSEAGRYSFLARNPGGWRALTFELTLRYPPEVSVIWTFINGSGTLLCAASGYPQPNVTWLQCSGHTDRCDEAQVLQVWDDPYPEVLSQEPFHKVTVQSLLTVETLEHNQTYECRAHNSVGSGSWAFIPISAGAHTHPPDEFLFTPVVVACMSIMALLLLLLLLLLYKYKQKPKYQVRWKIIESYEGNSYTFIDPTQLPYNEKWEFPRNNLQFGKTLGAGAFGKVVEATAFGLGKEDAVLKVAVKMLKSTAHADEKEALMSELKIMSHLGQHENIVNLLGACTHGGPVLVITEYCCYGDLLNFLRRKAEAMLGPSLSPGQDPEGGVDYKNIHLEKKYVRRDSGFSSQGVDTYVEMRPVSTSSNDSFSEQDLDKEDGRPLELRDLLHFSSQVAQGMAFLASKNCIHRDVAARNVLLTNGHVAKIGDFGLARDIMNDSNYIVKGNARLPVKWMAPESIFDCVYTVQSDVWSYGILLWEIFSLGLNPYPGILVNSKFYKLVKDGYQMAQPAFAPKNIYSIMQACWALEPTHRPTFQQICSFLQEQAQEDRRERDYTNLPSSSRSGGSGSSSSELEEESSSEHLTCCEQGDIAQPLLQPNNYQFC
# [4] = Kinetic solubility of the compound in PBS buffer at pH 7.4 at […] after 1 hr by nephelometry; format: physicochemical; conditions: read-out: Kinetic_solubility
# How it was run: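 Kinetic solubility determined in isotonic phosphate buffer.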
# [5] = Tmax in CD-1 mouse at 10 mg/kg, po; format: ADME, organism-based; conditions: in vivo
# How it was run: (§2)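 Mice given a single IV dose (2 mg/kg) or oral dose (10 mg/kg); plasma levels followed over time. AUClast taken from time 0 to last quantifiable concentration; Cmax and Tmax read from observed profile; CL is systemic clearance and Vss volume at steady state, both from IV; oral bioavailability derived from PO versus IV exposure.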
# [6] = Terminal half life in CD-1 mouse at 2 mg/kg, iv; format: ADME, organism-based; conditions: in vivo, read-out: beta t1/2 (converted); how it was run: as §2
# [7] = Stability in human plasma assessed as compound remaining at 1 uM after 4 hrs by LC/MS/MS analysis; format: ADME, cell-free; conditions: read-out: Stability
# How it was run: (§3)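 Test article incubated 4 h in human or mouse plasma to probe amidase hydrolysis; percent parent remaining versus time-zero control.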
# Liver [8] = assay: Drug metabolism in mouse liver microsomes assessed as demethylation by measuring N-(4-methyl-3-(3-(1-methyl-1H-pyrazol-4-yl)benzamido)phenyl)-4-(piperazin-1-ylmethyl)-3-(trifluoromethyl)benzamide level at 10 uM measured after 1 hr in presence of NADPH; format: ADME, microsome
# [9] = AUC (0 to last) in CD-1 mouse at 2 mg/kg, iv; format: ADME, organism-based; design: dose 2 mg/kg, time 0 - last, route intravenous; conditions: in vivo; how it was run: as §2
# [10] = Cmax in CD-1 mouse plasma at 2 mg/kg, iv; format: ADME, organism-based; design: dose 2 mg/kg, route intravenous; how it was run: as §2
# [11] = Volume of distribution at steady state in CD-1 mouse at 2 mg/kg, iv; format: ADME, organism-based; conditions: in vivo, read-out: Vdss; how it was run: as §2
# [12] = Cmax in CD-1 mouse plasma at 10 mg/kg, po; format: ADME, organism-based; design: dose 10 mg/kg, route oral; how it was run: as §2
# [13] = Stability in mouse liver microsomes assessed as compound remaining at 1 uM after 30 mins in presence of NADPH by LC/MS/MS analysis; format: ADME, microsome; conditions: read-out: Stability
# How it was run: (§4)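 Metabolic stability in human or mouse liver microsomes supplemented with NADPH; reported as percent of parent remaining relative to time-zero control.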
# [14] = Stability in mouse plasma assessed as compound remaining at 1 uM after 4 hrs by LC/MS/MS analysis; format: ADME, cell-free; conditions: read-out: Stability; how it was run: as §3
# [15] = Terminal half life in CD-1 mouse at 10 mg/kg, po; format: ADME, organism-based; conditions: in vivo, read-out: beta t1/2 (converted); how it was run: as §2
# [16] = Stability in human liver microsomes assessed as compound remaining at 1 uM after 30 mins in presence of NADPH by LC/MS/MS analysis; format: ADME, microsome; conditions: read-out: Stability; how it was run: as §4
# [17] = AUC (0 to last) in CD-1 mouse at 10 mg/kg, po; format: ADME, organism-based; design: dose 10 mg/kg, route oral, time 0 - last; conditions: in vivo; how it was run: as §2
# [18] = Clearance in iv dosed mouse; format: ADME, organism-based; conditions: in vivo; how it was run: as §2
# [19] = Oral bioavailability in CD-1 mouse at 10 mg/kg; format: ADME, organism-based; conditions: in vivo; how it was run: as §2
# [20] = Systemic clearance in CD-1 mouse at 2 mg/kg, iv; format: ADME, organism-based; conditions: in vivo; how it was run: as §2
# [21] = Apparent permeability from basolateral to apical side in human Caco2 cells at 10 uM incubated for 60 mins by LC-MS/MS analysis; format: ADME, cell-based, Caco-2; conditions: for Papp B→A at 1 h, 10 µM: Caco-2
# How it was run: (§5)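 Caco2 monolayer permeability measured in apical-to-basolateral and basolateral-to-apical directions; mean Papp with SD reported, efflux ratio calculated from the two directions.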
# [22] = Apparent permeability from apical to basolateral side in human Caco2 cells at 10 uM incubated for 60 mins by LC-MS/MS analysis; format: ADME, cell-based, Caco-2; conditions: for Papp A→B at 1 h, 10 µM: Caco-2; how it was run: as §5
# Liver [23] = assay: Drug level in mouse liver microsomes treated with N-(4-methyl-3-(3-(1-methyl-1H-pyrazol-4-yl)benzamido)phenyl)-4-((4-methylpiperazin-1-yl)methyl)-3-(trifluoromethyl)benzamide at 10 uM measured after 1 hr in presence of NADPH; format: ADME, microsome
compound,measurement,setting,value
Cc1ccc(C(=O)Nc2ccc(CN3CCN(C)CC3)c(C(F)(F)F)c2)cc1NC(=O)c1cccc(-c2cccnc2)c1,IC50,[1],210 nM
same,inhibition of growth at 1 µM,RAW264.7,6%
same,inhibition of growth at 1 µM,[2],61%
Cc1ccc(C(=O)Nc2ccc(CN3CCN(C)CC3)c(C(F)(F)F)c2)cc1NC(=O)c1cccc(-c2cccs2)c1,IC50,[1],440 nM
same,inhibition of growth at 1 µM,RAW264.7,7%
same,inhibition of growth at 1 µM,[2],22%
Cc1ccc(NC(=O)c2ccc(CN3CCN(C)CC3)c(C(F)(F)F)c2)cc1NC(=O)c1cccc(-c2cncnc2)c1,IC50,[1],5970 nM
same,growth inhibition (GI),RAW264.7,inactive
same,inhibition of growth at 1 µM,[2],76%
Cc1ccc(CNc2ccc(CN3CCN(C)CC3)c(C(F)(F)F)c2)cc1NC(=O)c1cccc(-c2cccs2)c1,IC50,[1],270 nM
Cc1ccc(NC(=O)c2ccc(CN3CCN(C)CC3)c(C(F)(F)F)c2)cc1NC(=O)c1cccc(-c2cn[nH]c2)c1,IC50,[1],20 nM
same,growth inhibition (GI),RAW264.7,inactive
same,Ratio IC50,Homo sapiens,> 40
same,IC50,[3],< 0.5 nM
same,inhibition of growth at 1 µM,[2],80%
Cc1ccc(C(=O)Nc2ccc(CN3CCN(C)CC3)c(C(F)(F)F)c2)cc1NCc1cccc(-c2cccs2)c1,IC50,[1],> 10000 nM
Cc1ccc(C(=O)Nc2ccc(CN3CCN(C)CC3)cc2)cc1NC(=O)c1cccc(-c2cccs2)c1,IC50,[1],> 10000 nM
same,inhibition of growth at 1 µM,RAW264.7,8%
same,IC50,[3],> 10000 nM
same,inhibition of growth at 1 µM,[2],11%
Cc1ccc(C(=O)N(C)c2ccc(CN3CCN(C)CC3)c(C(F)(F)F)c2)cc1NC(=O)c1cccc(-c2cccs2)c1,IC50,[1],5900 nM
Cc1ccc(C(=O)Nc2ccc(CN3CCN(C)CC3)c(C(F)(F)F)c2)cc1N(C)C(=O)c1cccc(-c2cccs2)c1,IC50,[1],> 10000 nM
Cc1ccc(NC(=O)c2ccc(CN3CCN(C)CC3)c(C(F)(F)F)c2)cc1NC(=O)c1cccc(-c2cnn(C)c2)c1,IC50,[1],740 nM
same,solubility kinetic at 1 h,[4],4.7 µM
same,Tmax,[5],15 min
same,half-life,[6],13.8 min
same,"remaining at 4 h, 1 µM",[7],95%
same,Drug metabolism,Liver [8],Metabolite_Detected
same,growth inhibition (GI),RAW264.7,inactive
same,AUC(0-t),[9],0.27 µM·h
same,Cmax,[10],850 nM
same,inhibition of growth at 1 µM,[2],81%
same,Vd,[11],4.23 L/kg
same,Cmax,[12],160 nM
same,"remaining at 0.5 h, 1 µM",[13],7%
same,"remaining at 4 h, 1 µM",[14],67%
same,half-life,[15],79.2 min
same,"remaining at 0.5 h, 1 µM",[16],46 to 47%
same,AUC(0-t),[17],0.16 µM·h
same,clearance,[18],210 mL/min/kg
same,bioavailability,[19],11%
same,clearance,[20],210 mL/min/kg
Cc1ccc(NC(=O)c2cccc(C(F)(F)F)c2)cc1NC(=O)c1cccc(-c2cnn(C)c2)c1,IC50,[1],130 nM
same,growth inhibition (GI),RAW264.7,inactive
same,"remaining at 0.5 h, 1 µM",[13],74%
same,"remaining at 0.5 h, 1 µM",[16],68%
Cc1ccc(NC(=O)c2ccc(CN3CCN(C)CC3)c(C(F)(F)F)c2)cc1NC(=O)c1cccc(-c2ccncc2)c1,IC50,[1],390 nM
same,growth inhibition (GI),RAW264.7,inactive
same,inhibition of growth at 1 µM,[2],72%
Cc1ccc(C(=O)Nc2ccc(CN3CCN(C)CC3)c(Cl)c2)cc1NC(=O)c1cccc(-c2cccs2)c1,IC50,[1],2700 nM
same,inhibition of growth at 1 µM,RAW264.7,4%
same,inhibition of growth at 1 µM,[2],20%
Cc1ccc(NC(=O)c2ccc(CN3CCN(C)CC3)c(C(F)(F)F)c2)cc1NC(=O)c1cccc(-c2cccnc2)c1,IC50,[1],900 nM
same,growth inhibition (GI),RAW264.7,inactive
same,inhibition of growth at 1 µM,[2],84%
Cc1ccc(NC(=O)c2cccc(C(F)(F)F)c2)cc1NC(=O)c1cnc(N)nc1,IC50,[1],820 nM
same,growth inhibition (GI),RAW264.7,inactive
same,"Papp B→A at 1 h, 10 µM",[21],5.3 ×10⁻⁶ cm/s
same,inhibition of growth at 1 µM,[2],86%
same,"remaining at 0.5 h, 1 µM",[13],65%
same,"remaining at 0.5 h, 1 µM",[16],91%
same,"Papp A→B at 1 h, 10 µM",[22],0.1 ×10⁻⁶ cm/s
Cc1ncc(NC(=O)c2cccc(C(F)(F)F)c2)cc1NC(=O)c1cncc(-c2cnn(C)c2)c1,IC50,[1],180 nM
same,growth inhibition (GI),RAW264.7,inactive
same,Papp,"[21]; caco-2, 1 h, 10 µM",36.3 ×10⁻⁶ cm/s
same,inhibition of growth at 1 µM,[2],87%
same,"remaining at 0.5 h, 1 µM",[13],57%
same,"remaining at 0.5 h, 1 µM",[16],60%
same,Papp,"[22]; caco-2, 1 h, 10 µM",0.5 ×10⁻⁶ cm/s
Cc1ccc(NC(=O)c2ccc(CN3CCN(C)CC3)c(C(F)(F)F)c2)cc1NC(=O)c1cccc(-c2nn[nH]n2)c1,IC50,[1],7500 nM
same,growth inhibition (GI),RAW264.7,inactive
same,inhibition of growth at 1 µM,[2],2.4%
Cc1ccc(NC(=O)c2ccc(CN3CCN(C)CC3)c(C(F)(F)F)c2)cc1NC(=O)c1cccc(-c2cccs2)c1,IC50,[1],1680 nM
Cc1ccc(NC(=O)c2ccc(CN3CCN(C)CC3)c(C(F)(F)F)c2)cc1NC(=O)c1cccc(-c2ccccn2)c1,IC50,[1],15000 nM
same,growth inhibition (GI),RAW264.7,inactive
same,inhibition of growth at 1 µM,[2],31%
CN1CCN(Cc2ccc(NC(=O)c3ccc(Cl)c(NC(=O)c4cccc(-c5cccs5)c4)c3)cc2C(F)(F)F)CC1,IC50,[1],190 nM
same,inhibition of growth at 1 µM,RAW264.7,8%
same,inhibition of growth at 1 µM,[2],-7%
Cc1ccc(NC(=O)c2cccc(C(F)(F)F)c2)cc1NC(=O)c1cncc(-c2cnn(C)c2)c1,IC50,[1],60 nM
same,Tmax,[5],30 min
same,half-life,[6],52.2 min
same,growth inhibition (GI),RAW264.7,inactive
same,AUC(0-t),[9],2.24 µM·h
same,Cmax,[10],3550 nM
same,"Papp B→A at 1 h, 10 µM",[21],32.5 ×10⁻⁶ cm/s
same,inhibition of growth at 1 µM,[2],96%
same,Vd,[11],1.1 L/kg
same,Cmax,[12],4600 nM
same,"remaining at 0.5 h, 1 µM",[13],63%
same,half-life,[15],108 min
same,"remaining at 0.5 h, 1 µM",[16],37%
same,AUC(0-t),[17],6.94 µM·h
same,bioavailability,[19],64%
same,clearance,[20],31 mL/min/kg
same,"Papp A→B at 1 h, 10 µM",[22],12.5 ×10⁻⁶ cm/s
Cc1ccc(NC(=O)c2ccc(CN3CCNCC3)c(C(F)(F)F)c2)cc1NC(=O)c1cccc(-c2cnn(C)c2)c1,IC50,[1],3000 nM
same,Drug metabolism,Liver [23],Metabolite_Detected
same,inhibition of growth at 1 µM,[2],44%
same,"remaining at 0.5 h, 1 µM",[13],72%
same,"remaining at 0.5 h, 1 µM",[16],85%
Cc1ccc(C(=O)Nc2ccc(CN3CCN(C)CC3)c(C(F)(F)F)c2)cc1NC(=O)c1cccc(-c2cncnc2)c1,IC50,[1],310 nM
same,inhibition of growth at 1 µM,RAW264.7,9%
same,inhibition of growth at 1 µM,[2],64%
